# Measurements taken from ChEMBL document CHEMBL2169742, “Design, synthesis, and biological evaluation of novel transrepression-selective liver X receptor (LXR) ligands with 5,11-dihydro-5-methyl-11-methylene-6H-dibenz[b,e]azepin-6-one skeleton” (J Med Chem, 2012).
# Calls of active or inactive are those of the source. No cut-off for these calls is given here.
# Target: T1, Oxysterols receptor LXR-beta (Homo sapiens, UniProt P55055)
# T1 sequence (P55055 whole entry): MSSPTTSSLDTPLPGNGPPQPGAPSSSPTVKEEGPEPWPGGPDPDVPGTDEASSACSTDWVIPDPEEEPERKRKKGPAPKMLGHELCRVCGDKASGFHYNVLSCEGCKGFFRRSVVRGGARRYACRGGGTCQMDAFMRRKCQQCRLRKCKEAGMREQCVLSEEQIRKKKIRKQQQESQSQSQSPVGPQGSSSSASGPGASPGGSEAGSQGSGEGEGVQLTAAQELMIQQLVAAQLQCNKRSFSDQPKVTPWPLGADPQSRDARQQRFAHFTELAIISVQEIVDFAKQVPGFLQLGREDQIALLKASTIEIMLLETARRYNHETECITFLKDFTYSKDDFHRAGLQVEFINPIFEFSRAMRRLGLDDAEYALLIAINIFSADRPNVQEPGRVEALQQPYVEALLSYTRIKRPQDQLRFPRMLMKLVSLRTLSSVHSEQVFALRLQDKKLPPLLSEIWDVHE
# Assay: Transactivational agonist activity at human LXRbeta transfected in HEK293 cells expressing CMX-Gal4N assessed as luciferase activity at 30 uM after 16 hrs by reporter gene assay
# Type: cell-based
# Conditions: hek293, 16 h
row,Compound,Activity
1,C=C1c2ccc(-c3ccc(C(=O)O)cc3)cc2C(=O)N(C)c2ccc(CC)cc21,Not Active
2,C=C1c2ccccc2C(=O)N(C)c2ccc(C(C)C)cc21,Not Active
3,C=C1c2ccc(-c3cccc(CC(=O)O)c3)cc2C(=O)N(C)c2ccc(CC)cc21,Not Active
4,C=C1c2ccc(-c3cccc(C(=O)O)c3)cc2C(=O)N(C)c2ccc(CC)cc21,Not Active
5,[CH2-]c1c2ccccc2c(=O)[n+](C)c2ccc([N+](=O)[O-])cc12,Not Active
6,C=C1c2ccccc2C(=O)N(C)c2ccc(CCCCCCCCCCCC)cc21,Not Active
7,C=C1c2ccc(-c3ccc(CC(=O)O)cc3)cc2C(=O)N(C)c2ccc(CC)cc21,Not Active
8,C=C1c2ccccc2C(=O)N(C)c2ccc(C(C)=O)cc21,Not Active
9,C=C1c2ccccc2C(=O)N(C)c2ccc(C(=O)O)cc21,Not Active

# System: not listed separately
# Assay: Apparent permeability from apical to basal side of human Caco2 cells at 10 uM
# Type: ADME, cell-based
# Conditions: Caco-2
# How it was run: (§1)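 Colchicine and ranitidine were low-permeability controls, propranolol the high-permeability control, labetalol the P-gp substrate control.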
row,Compound,Papp A→B at 10 µM [×10⁻⁶ cm/s]
1,C=C1c2ccccc2C(=O)N(C)c2ccc(O)cc21,≥ 20

# Target: T2, Oxysterols receptor LXR-alpha (Homo sapiens, UniProt Q13133)
# T2 sequence (Q13133 whole entry): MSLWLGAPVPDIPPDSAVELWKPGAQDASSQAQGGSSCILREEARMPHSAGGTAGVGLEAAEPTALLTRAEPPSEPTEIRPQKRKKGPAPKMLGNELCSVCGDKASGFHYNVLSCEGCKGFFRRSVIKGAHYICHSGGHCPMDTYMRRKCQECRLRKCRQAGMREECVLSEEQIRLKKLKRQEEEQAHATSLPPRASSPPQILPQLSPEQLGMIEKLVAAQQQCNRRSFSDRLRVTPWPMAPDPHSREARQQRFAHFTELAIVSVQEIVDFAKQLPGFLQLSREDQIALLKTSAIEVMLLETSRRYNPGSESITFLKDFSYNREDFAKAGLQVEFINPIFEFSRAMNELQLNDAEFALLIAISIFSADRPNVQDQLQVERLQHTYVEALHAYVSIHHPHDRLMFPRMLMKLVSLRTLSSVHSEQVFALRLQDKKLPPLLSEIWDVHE
# Assay: Transactivational agonist activity at human LXRalpha transfected in HEK293 cells expressing CMX-Gal4N assessed as luciferase activity at 30 uM after 16 hrs by reporter gene assay
# Type: cell-based
# Conditions: hek293, 16 h
row,Compound,Activity
1,C=C1c2ccc(-c3ccc(C(=O)O)cc3)cc2C(=O)N(C)c2ccc(CC)cc21,Not Active
2,C=C1c2ccccc2C(=O)N(C)c2ccc(C(C)C)cc21,Not Active
3,C=C1c2ccc(-c3cccc(CC(=O)O)c3)cc2C(=O)N(C)c2ccc(CC)cc21,Not Active
4,C=C1c2ccc(-c3cccc(C(=O)O)c3)cc2C(=O)N(C)c2ccc(CC)cc21,Not Active
5,[CH2-]c1c2ccccc2c(=O)[n+](C)c2ccc([N+](=O)[O-])cc12,Not Active
6,C=C1c2ccccc2C(=O)N(C)c2ccc(CCCCCCCCCCCC)cc21,Not Active
7,C=C1c2ccc(-c3ccc(CC(=O)O)cc3)cc2C(=O)N(C)c2ccc(CC)cc21,Not Active
8,C=C1c2ccccc2C(=O)N(C)c2ccc(C(C)=O)cc21,Not Active
9,C=C1c2ccccc2C(=O)N(C)c2ccc(C(=O)O)cc21,Not Active

# Target: T1, Oxysterols receptor LXR-beta
# Assay: Transactivational antagonist activity at human LXRbeta transfected in HEK293 cells expressing CMX-Gal4N assessed as inhibition of T1317-induced luciferase activity after 16 hrs by reporter gene assay
# Type: functional, cell-based
# Conditions: not given
row,Compound,IC50 [µM]
1,C=C1c2ccccc2C(=O)N(C)c2ccccc21,> 10
2,C=C1c2ccc(-c3ccc(C(=O)O)cc3)cc2C(=O)N(C)c2ccc(CC)cc21,9.5
3,C=C1c2ccccc2C(=O)N(C)c2ccc(C(C)C)cc21,> 10
4,C=C1c2ccc(-c3cccc(CC(=O)O)c3)cc2C(=O)N(C)c2ccc(CC)cc21,27
5,C=C1c2ccc(-c3cccc(C(=O)O)c3)cc2C(=O)N(C)c2ccc(CC)cc21,> 30
6,[CH2-]c1c2ccccc2c(=O)[n+](C)c2ccc([N+](=O)[O-])cc12,13
7,C=C1c2ccccc2C(=O)N(C)c2ccc(CCCCCCCCCCCC)cc21,> 30
8,C=C1c2ccc(-c3ccc(CC(=O)O)cc3)cc2C(=O)N(C)c2ccc(CC)cc21,15
9,C=C1c2ccccc2C(=O)N(C)c2ccc(C(C)=O)cc21,7.5
10,C=C1c2ccccc2C(=O)N(C)c2ccc(C(=O)O)cc21,26

# Target: Liver X receptor (Homo sapiens) (UniProt Q13133+P55055)
# Assay: Transrepressional activity at LXR in human TPA-activated THP1 cells assessed as inhibition of LPS-induced IL6 production at 30 uM incubated for 6 hrs prior to LPS-challenge measured after 18 hrs by ELISA
# Type: cell-based
# Conditions: THP-1
# How it was run: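 THP-1 cells were differentiated with 10 nM TPA for 48 h, then replated at 3 × 10⁴/well. They were pretreated with sample for 6 h before LPS (100 ng/mL). Supernatant IL-6 was measured by ELISA after 18 h.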
row,Compound,inhibition
1,C=C1c2ccccc2C(=O)N(C)c2ccccc21,inactive
2,C=C1c2ccc(-c3ccc(C(=O)O)cc3)cc2C(=O)N(C)c2ccc(CC)cc21,inactive
3,C=C1c2ccc(-c3cccc(C(=O)O)c3)cc2C(=O)N(C)c2ccc(CC)cc21,inactive
4,C=C1c2ccccc2C(=O)N(C)c2ccc(CCCCCCCCCCCC)cc21,inactive

# System: not listed separately
# Assay: Permeability from apical to basal side of human Caco2 cells at 10 uM
# Type: ADME, cell-based
# Conditions: Caco-2, read-out: permeability
# How it was run: as §1
row,Compound,Papp A→B at 10 µM [×10⁻⁶ cm/s]
1,C=C1c2ccccc2C(=O)N(C)c2ccc(O)cc21,84.3

# Target: T2, Oxysterols receptor LXR-alpha
# Assay: Transactivational antagonist activity at human LXRalpha transfected in HEK293 cells expressing CMX-Gal4N assessed as inhibition of T1317-induced luciferase activity after 16 hrs by reporter gene assay
# Type: functional, cell-based
# Conditions: not given
row,Compound,IC50 [µM]
1,C=C1c2ccccc2C(=O)N(C)c2ccccc21,> 10
2,C=C1c2ccc(-c3ccc(C(=O)O)cc3)cc2C(=O)N(C)c2ccc(CC)cc21,1.3
3,C=C1c2ccccc2C(=O)N(C)c2ccc(C(C)C)cc21,1.7
4,C=C1c2ccc(-c3cccc(CC(=O)O)c3)cc2C(=O)N(C)c2ccc(CC)cc21,21
5,C=C1c2ccc(-c3cccc(C(=O)O)c3)cc2C(=O)N(C)c2ccc(CC)cc21,> 30
6,[CH2-]c1c2ccccc2c(=O)[n+](C)c2ccc([N+](=O)[O-])cc12,6.1
7,C=C1c2ccccc2C(=O)N(C)c2ccc(CCCCCCCCCCCC)cc21,> 30
8,C=C1c2ccc(-c3ccc(CC(=O)O)cc3)cc2C(=O)N(C)c2ccc(CC)cc21,2.2
9,C=C1c2ccccc2C(=O)N(C)c2ccc(C(C)=O)cc21,4.9
10,C=C1c2ccccc2C(=O)N(C)c2ccc(C(=O)O)cc21,14

# System: not listed separately
# Assay: Metabolic stability in human liver microsomes assessed as compound remaining at 0.1 uM by LC-MS/MS analysis
# Type: ADME, Microsome
# Conditions: read-out: Stability
# How it was run: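 Human liver microsomes were incubated with compound at 0.1 μM. Percent parent remaining was quantified by LC/MS/MS; imipramine, propranolol, terfenadine and verapamil served as controls.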
row,Compound,remaining at 0.1 µM [%]
1,C=C1c2ccccc2C(=O)N(C)c2ccc(O)cc21,87.8
